# Laboratory results published in ChEMBL document CHEMBL1157235, “Lupane and oleanane triterpenoids from the cones of Liquidamber styraciflua” (2006).
# Active and inactive are the calls of the source. No cut-off for these calls is given here.
# How the values were obtained:
# A549 [1] = assay: Cytotoxicity against human A549 cells after 72 hrs by MTT assay; format: functional; conditions: A549, 72 h, read-out: ED50 (the source's name)
# Procedure, shortened: (§1)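 Cells were grown in RPMI-1640 with 10% FBS at 37 °C under humidified 5% CO2 and seeded at 1 × 10^4 cells/well with compounds for 72 h. MTT (5 mg/mL stock) was then added for 4 h at 37 °C. Formazan was solubilized with acidic SDS (0.02 N HCl in 20% SDS), and absorbance was read at 570 nm against a 620 nm reference.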
# P388 [2] = assay: Cytotoxicity against mouse P388 cells after 72 hrs by MTT assay; format: functional; conditions: P388, 72 h, read-out: ED50 (the source's name); procedure, shortened: as §1
# A549 [3] = assay: Cytotoxicity against human A549 cells at 40 uM after 72 hrs by MTT assay; format: functional, cell-based
# P388 [4] = assay: Cytotoxicity against mouse P388 cells at 40 uM after 72 hrs by MTT assay; format: functional, cell-based
SMILES,EC50 (A549 [1]),EC50 (P388 [2]),Activity (A549 [3]),Activity (P388 [4])
CC1(C)CC[C@]2(C(=O)O)CC[C@]3(C)C(=CC[C@@H]4[C@@]5(C)CCC(=O)C(C)(C)[C@@H]5[C@H](O)C[C@]43C)[C@@H]2C1,33.5 µM,18.5 µM,,
C=C(CO)[C@@H]1CC[C@]2(C(=O)O)CC[C@]3(C)[C@H](CC[C@@H]4[C@@]5(C)CCC(=O)C(C)(C)[C@@H]5[C@H](O)C[C@]43C)[C@@H]12,,,inactive,inactive
COc1cc([C@@H]2c3cc4c(cc3[C@@H](O[C@@H]3O[C@@H]5CO[C@@H](C)O[C@H]5[C@H](O)[C@H]3O)[C@H]3COC(=O)[C@H]23)OCO4)cc(OC)c1O [ETOPOSIDE],3.76 µM,,,
CC(=O)OC[C@]12CC[C@@H](O)C(C)(C)C1CC[C@]1(C)[C@@H]2CC=C2[C@@H]3CC(C)(C)CC[C@]3(C(=O)O)CC[C@]21C (stereo not given in full),13.3 µM,28.2 µM,,
C=C(C)[C@@H]1CC[C@]2(C(=O)O)CC[C@]3(C)[C@@H](CC[C@@H]4[C@@]5(C)CCC(=O)C(C)(C)[C@@H]5[C@H](O)C[C@]43C)[C@@H]12,≥ 40 µM,32.7 µM,,
CC1(C)CC[C@]2(C(=O)O)CC[C@]3(C)C(=CC[C@@H]4[C@]56CC[C@@](O)(OC5)C(C)(C)[C@@H]6CC[C@]43C)[C@@H]2C1 [LANTANOLIC ACID],26.5 µM,24 µM,,
C=C(C)[C@@H]1CC[C@]2(C(=O)O)CC[C@]3(C)[C@H](CC[C@@H]4[C@]56CC[C@@](O)(OC5)C(C)(C)[C@@H]6CC[C@]43C)[C@@H]12,29.9 µM,22.3 µM,,
CC(=O)[C@@H]1CC[C@]2(C(=O)O)CC[C@]3(C)[C@H](CC[C@@H]4[C@@]5(C)CCC(=O)C(C)(C)[C@@H]5[C@H](O)C[C@]43C)[C@@H]12,,,inactive,inactive
